# Compound activity (PubChem BioAssay)
# KCNQ1 act = human KCNQ1 channel potentiation or activation; P51787; B-score at 10 µM; AID 2648; 310,000 compounds, 0.35% hits; CHO-K1 KCNQ1, thallium flux FluxOR fluorescence; stronger effect = higher value;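 active means fluorescence ratio B-score, a plate-corrected score, at least three library SD, with initial intensity B-score within 5 SD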
#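 Test system: CHO-K1 cells stably expressing KCNQ1 / Medium: assay buffer / Also added: depolarizing K+/Tl+ stimulus, K2SO4 and Tl2SO4 each 12.5 mM in 5x stock / Incubation: 90 min dye loading and 20 min compound exposure, both at room temperature / Signal: thallium influx via FluxOR fluorescence, kinetic imaging / Evaluation: B score of baseline-normalized fluorescence ratio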
# KCNQ1 inh = inhibitors of human KCNQ1 potassium channel; CHO-K1 KCNQ1, FluxOR thallium flux fluorescence; stronger effect = higher value; AID 2642; P51787; B-score at 10 µM; 310,000 compounds, 1.3% hits;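 active means compounds whose thallium flux B-score, printed positive for inhibition, exceeds three library SD while starting fluorescence stays within three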;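 further: channel opened by potassium depolarization with thallium stimulus after 20 min compound exposure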
# KCNK9 inh = inhibitors of human KCNK9 two-pore domain potassium channel. HEK293 KCNK9, FluxOR thallium flux fluorescence; stronger effect = lower value. 310,000 compounds, 1.2% hits. B-score at 10 µM. AID 488922;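 active means ratio B-score over 3 SD below the library mean, with starting fluorescence within 5 SD of its mean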;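 further: negative B-score means less thallium flux so channel inhibition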
# hERG rescue = hERG (human) protection from proarrhythmic block; activation (rescue from dofetilide block), less the hit threshold, % at 10 µM; 310,000 compounds, 0.51% hits; Q12809; CHO-hERG, FluxOR thallium flux, dofetilide IC70 present;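 active means activation above the mean of controls blocked by dofetilide plus 5 SD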;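 further: thallium influx through hERG after potassium depolarization seen as dye fluorescence rise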
# Kir21 block = Kir2.1 (mouse) channel inhibition. AID 1672. 310,000 compounds, 0.85% hits. B-score at 10 µM. HEK293-Kir2.1, FluxOR thallium flux fluorescence; stronger effect = lower value. P35561;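 active means fluorescence ratio B-score at or below minus 3 SD of library scores, with starting-brightness B-score within 2 SD, cut at about -4.2 in these data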;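 further: channel flux triggered by added potassium and thallium sulfate stimulus; B-score of peak minus minimum fluorescence over baseline after thallium stimulus; more negative B-score means stronger Kir2.1 block with less thallium influx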
# Target sequence (P35561 whole entry, looked up): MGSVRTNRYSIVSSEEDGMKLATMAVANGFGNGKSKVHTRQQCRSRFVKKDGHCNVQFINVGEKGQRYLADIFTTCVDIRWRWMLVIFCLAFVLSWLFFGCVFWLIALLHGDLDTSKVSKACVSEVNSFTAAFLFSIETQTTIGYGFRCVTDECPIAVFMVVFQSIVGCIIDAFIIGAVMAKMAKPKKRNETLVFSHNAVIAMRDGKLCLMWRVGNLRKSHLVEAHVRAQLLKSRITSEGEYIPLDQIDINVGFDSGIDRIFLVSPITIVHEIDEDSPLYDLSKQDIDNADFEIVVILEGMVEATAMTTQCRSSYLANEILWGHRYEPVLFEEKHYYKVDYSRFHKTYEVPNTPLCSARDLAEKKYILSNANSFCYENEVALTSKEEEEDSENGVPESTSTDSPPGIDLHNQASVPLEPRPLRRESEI
# KCNK3 inh = human KCNK3 channel inhibition, primary screen | O14649 | CHO-KCNK3 thallium flux, FluxOR fluorescence; stronger effect = lower value | B-score at 10 µM | 340,000 compounds, 0.84% hits | AID 602410;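 active means B-score under library mean minus 4 SD, starting fluorescence ratio at most library mean plus 5 SD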;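 further: more negative B-score means stronger inhibition of thallium flux through KCNK3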
# KCNK9 inh conf = confirmation of human KCNK9 potassium channel inhibitors | shares compounds with KCNK9 inh | HEK293 KCNK9 cells, FluxOR thallium flux fluorescence | inhibition, % at 10 µM | 4,900 compounds, 43% hits | AID 492992;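 active means thallium signal inhibited by more than 5 SD of the compound-free buffer control wells, on both duplicate plates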;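 further: 0% = assay buffer control wells without compound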
# Kir21 sel = selectivity of KCNK9 modulators against mouse Kir2.1; 4,900 compounds, 4% hits; shares compounds with KCNK9 inh; Kir2.1 cells, FluxOR thallium flux fluorescence; AID 492993; inhibition, % at 10 µM;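 active means thallium signal drop more than 5 SD beyond the mean of the no-compound control wells, seen in both duplicate plates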;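 further: signal is fluorescence rise after thallium addition divided by baseline fluorescence; plate controls were assay buffer only for no effect and full block by chlorpromazine control for full effect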
# HEK293 Tl ctr = non-induced cell nonspecific activity of KCNK9 modulators; shares compounds with KCNK9 inh; non-induced KCNK9-HEK293, FluxOR thallium flux; inhibition, % at 10 µM; AID 492997; 4,900 compounds, 40% hits;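 active means thallium signal drop beyond 5 SD of the untreated control mean, on both duplicate plates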;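 further: plate controls were buffer only IC0 wells for no effect and SID17386958 at its maximal inhibitory level for full effect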
# The depositor's hits bear a star; i = inactive; / = no result shown. Sampled rows, rich in hits. Any-hit rate of the full collection: about 3.7%.
SMILES,KCNQ1 act,KCNQ1 inh,KCNK9 inh,hERG rescue,Kir21 block,KCNK3 inh,KCNK9 inh conf,Kir21 sel,HEK293 Tl ctr
C#CCCOC(=O)N1C2=NC(C(=O)OC)=C(C(=O)OC)[C@@H]3N(Cc4ccccc4)c4ccccc4[C@]23C[C@H]1C(=O)OC,i,i,-9.5*,-6,0.34,i,51%*,i,34%*
c1coc(-c2ccnc3ncnn23)c1,i,i,i,-4,1.6,i,/,/,/
CC(C)Cc1cc(C(=O)N2CCCC(C(=O)c3cc(F)ccc3F)C2)no1 (stereo not drawn),i,i,i,-5,0.3,i,i,i,i
COc1ccc(/C=C(\C#N)C(=O)NCCc2ccccc2)cc1OCc1ccccc1,i,i,i,-19,0.6,i,i,i,i
O=C(NCc1ccco1)c1cc(S(=O)(=O)N2CCOCC2)ccc1Br,i,i,i,-7,2.3,i,/,/,/
Cc1cc(OCC(=O)NCCc2ccc(S(N)(=O)=O)cc2)c2c(C)c(C)c(=O)oc2c1,i,i,i,-2,0.03,i,/,/,/
COc1cc(CN2CCN(C(C)C)C(CCO)C2)ccc1OCc1ccccc1 (stereo not drawn),i,i,i,-7,0.33,i,/,/,/
Cc1ccc(Cl)cc1Nc1nc(-c2sc(NC(=O)C(C)(C)C)nc2C)cs1,i,i,-13*,-14,-0.58,i,56%*,i,i
CCOc1ccc(S(=O)(=O)N2CCOCC2)cc1NC(=O)CN1C(=O)NC(CC)(c2ccccc2)C1=O (stereo not drawn),i,i,i,-16,-0.5,i,/,/,/
CCOC(=O)/C(=N\Nc1ccccc1Cl)N1CCN(C)CC1,i,i,i,-6,-0.53,i,/,/,/
Cc1cccc(N(Cc2ccccc2)C(=O)c2cc(S(=O)(=O)N3CCOCC3)ccc2Cl)c1,i,i,i,-11,-1.4,i,i,i,i
Cc1ccc(SCCN2CCC(C(C)(C)C)CCC2=O)cc1 (stereo not drawn),i,i,i,-9,-0.68,i,i,i,i
CCc1nnc(NC(=O)CSc2nnc(-c3ccccc3OC)n2-c2ccccc2)s1,i,i,-17*,-16,2,i,68%*,i,32%*
CCC1CCC(c2nnc(-c3ccc([N+](=O)[O-])cc3)o2)CC1 (stereo not drawn),i,i,i,-4,-1.8,i,/,/,/
Cc1ccc(-n2nc(C)cc2Nc2ncc(Cl)cc2Cl)cc1,i,i,i,-5,-1.8,i,/,/,/
Cc1ccc(S[C@@H](CCN2CC[C@H](C)CCC2=O)c2ccccc2)cc1,i,i,-9.4*,-7,-1.2,i,66%*,i,34%*
CN(C(=O)COC(=O)CCc1c[nH]c2ccccc12)C(c1ccccc1)c1ccccc1,i,i,-9.5*,-12,0,i,44%*,i,28%*
Cc1cc(C)c(C#N)c(SCC(=O)c2cc(C)n(CCc3ccccc3)c2C)n1,i,i,-8.2*,-10,-0.42,i,32%*,i,34%*
Cc1cccc(-n2c(SCC(N)=O)nc3c(c2=O)C2(CCCC2)Cc2ccccc2-3)c1,i,i,-9*,-6,1.7,i,53%*,i,35%*
COc1cccc(-c2nn(C)c3sc(C(=O)NCc4ccc(C)o4)cc23)c1,i,i,-14*,-20,-1.7,i,48%*,i,30%*
COc1ccc(-n2c(CCc3ccccc3)nnc2SCC(=O)c2ccccc2)cc1,i,i,i,-2,0,i,i,i,i
CC(C)C1C(=O)CC(c2ccccc2)NC1c1ccccc1 (stereo not drawn),i,i,-11*,-5,0.13,i,40%*,i,i
O=C(NNC(=O)c1ccc([N+](=O)[O-])cc1C(=O)O)c1ccncc1,i,i,i,-4,0.05,i,/,/,/
CC(C)OCCCNC(=O)C1CCN(S(=O)(=O)N2CCCC2)CC1,i,i,-8.1*,-21,-0.03,i,i,i,i
Cc1ccccc1N1C(=O)c2cccc3c(N(C)CCO)ccc(c23)C1=O,i,i,i,-32,-7.3,i,/,/,/
SMILES,KCNQ1 act,KCNQ1 inh,KCNK9 inh,hERG rescue,Kir21 block,KCNK3 inh,KCNK9 inh conf,Kir21 sel,HEK293 Tl ctr
COc1ccc(C(=O)Oc2ccc3ccc(=O)oc3c2)cc1,i,i,-13*,-3,1.1,i,64%*,i,27%*
COc1ccc(OC)c(C(c2nnnn2C2CCCC2)N2CCN(c3ccccc3)CC2)c1 (stereo not drawn),i,i,-8.6*,-8,0.09,i,58%*,i,43%*
CC[n+]1c(/C=C/N(C)c2ccccc2)n(-c2ccccc2)c2ccc(-c3nc4ccccc4s3)cc21,i,15*,-16*,-31,-7*,-9.7*,90%*,78%*,76%*
COc1ccccc1Oc1ccc(N/C=C/C(=O)c2ccc(C)o2)cc1,i,i,i,-4,-0.86,i,i,i,i
N#Cc1ccsc1NC(=O)CCN1CCN(C(c2ccccc2)c2ccccc2)CC1,i,i,i,-11,1.1,i,/,/,/
Cc1ccc(C(=O)/C=C/c2ccc(-c3ccc(C)cc3)o2)cc1,i,i,i,-8,0.01,i,/,/,/
COc1cccc(N2CCN(CC(=O)NC3=Nc4ccccc4N=C(C)C3c3ccccc3)CC2)c1 (stereo not drawn),i,i,-14*,-8,0.25,i,54%*,i,28%*
Cc1cccc(NC(=O)c2ccc(COc3ccc(Cl)cc3Cl)o2)n1,i,i,i,-4,-1.6,i,i,i,i
O=C(Cc1ccccc1)NNc1c2ccccc2nc2ccccc12,i,i,i,-10,-0.66,i,/,/,/
COc1ccc(C=O)cc1Cn1ccnc1C,i,i,i,-10,-0.29,i,/,/,/
O=S(=O)(Cc1cc(Sc2ccc(Cl)cc2)nc(-c2ccccc2)n1)c1ccccc1,i,i,-8.5*,-10,1.6,i,i,i,32%*
COc1ccccc1C1(CC(=O)O)CCOC(C(C)C)C1 (stereo not drawn),i,i,i,-3,-0.33,i,/,/,/
Cc1ccc(/C=N/NC(=O)Cc2c(F)cccc2Cl)s1,i,i,i,-14,-1.6,i,/,/,/
Cc1ccc2nc(-c3ccccc3)c(CN3CCN(c4ccccc4F)CC3)n2c1,i,i,i,-4,0.73,i,i,i,i
